The record followed here is the RNAGym collection of RNA variant scans (doi:10.1126/science.aae0568).

B1: tRNA (parent)
chain: GUUCCGUUGGCGUAAUGGUAACGCGUCUCCCUCCUAAGGAGAAGACUGCGGGUUCGAGUCCCGUACGGAACG

Variants at the floor of the assay were thinned out.

The variants in this series derive from B1. Description: yeast fitness relative to wild type (ratio to wild type); higher = fitter; tRNA-Arg(CCU), competitive growth, 37 C, YPD. An outline of the steps: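 Genotype frequency changes were the basis for Darwinian fitness relative to wild type. The frequencies came from 100-nucleotide paired-end sequencing of gene amplicons from the start population and each end population of pooled yeast strains with tRNA-Arg(CCU) gene variants at the native locus. Competition ran in YPD at 37°C for 24 hours in six replicates, genotypes needed ≥ 100 starting reads, and estimates < 0.5 were set to 0.5.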
Regarding A57C A65U C66G, the yeast fitness is not above 0.5. In the case of G52A G58C A70G, the yeast fitness is not above 0.5. For the variant U53A C55A, the yeast fitness was 0.756.

In the case of C55U C60A A65U, the yeast fitness was not above 0.5. As for C55U C61A G68C, the yeast fitness was not above 0.5. Regarding C55U C66G A70C, the yeast fitness is not above 0.5. With C55G G56A C61U, the yeast fitness was not above 0.5. Take U53C A69U: the yeast fitness was 0.997. As for G52A C55U, the yeast fitness came out at 0.561. Consider G52A C55A, for which the yeast fitness was 0.581. As for G52A C55G, the yeast fitness worked out at 0.561. For the variant C55G C62U, the yeast fitness worked out at 0.626.

In the case of G56A G67A A69C, the yeast fitness was 0.797. For C55A A57U, the yeast fitness came to 0.694. As for C55A A57G, the yeast fitness came out at 0.671. Regarding C55A A57C, the yeast fitness was determined as 0.597. For A57U A70G, the yeast fitness amounted to 0.753. The figure for G56C A57G C61G C66U A69G is not above 0.5.

Regarding C55A G56C G67C, the yeast fitness came to 0.574. For U54G C62G, the yeast fitness was found to be 0.559. As for U54A C62U A65G G68A, the yeast fitness was not above 0.5.

Turning to G52A U59A A69C A70C, the yeast fitness stood at 0.609. The figure for G56A C66U is 1.1; for A57G C60U A70U it is not above 0.5. Consider G52A C61U, for which the yeast fitness was determined as 0.886. For U54C C55G A57U C62U, the yeast fitness was not above 0.5.

Take C55A U59A: the yeast fitness was determined as 0.513. In the case of G56C A70C it was 0.813; in that of G52A U64C, 0.789.

As for A57C G58C, the yeast fitness stood at 0.77.

On to A57C G58A, for which the yeast fitness was determined as 0.696. The figure for U54A A70U is 0.768. For the variant U54A A70G, the yeast fitness amounted to 0.702. With U53A A65U, the yeast fitness is 0.601. The figure for U53A A65G is 0.571; for C55A G58C C66G it is 0.623; for A57C G63A it is 0.558. For the variant G56A A57U C62G, the yeast fitness is not above 0.5.

With G56A C60U, the yeast fitness is 0.845. Turning to G56A C61U C62G, the yeast fitness is not above 0.5. On to C55U U59A, for which the yeast fitness amounted to 0.891. Turning to G52C G63A A69G, the yeast fitness was not above 0.5. Take C55U C60U: the yeast fitness worked out at 0.584. On to A57C C61A G67A, for which the yeast fitness stood at 0.56. Turning to C55U C62G C66A, the yeast fitness was determined as 0.53. For the variant G56C G67U, the yeast fitness was found to be 0.524. With G56C G67A, the yeast fitness amounted to 0.592.

Consider U54A G56C, for which the yeast fitness came to 0.691. On to G52C C60A, for which the yeast fitness worked out at 0.641. As to G52C C60U, the yeast fitness turned out to be 0.533.

As to G56C U59A A65G, the yeast fitness worked out at 0.571. With A57U C60A, the yeast fitness turned out to be 0.54. In the case of A57U C60G it was 0.532; in that of U54A U64C, 0.683. U54A C60G C66U: the yeast fitness is not above 0.5.

Take U53A C61U U64A: the yeast fitness is not above 0.5. Turning to G56A A57U A70U, the yeast fitness is not above 0.5. For the variant G52A C61A A69U, the yeast fitness is not above 0.5.

On to C55G A57U C62U C66U, for which the yeast fitness was not above 0.5. Turning to C55A A69U, the yeast fitness was found to be 0.694.

On to U54C C62A, for which the yeast fitness amounted to 0.595. Turning to U54C A57G, the yeast fitness amounted to 0.919. On to U54C A57C, for which the yeast fitness came out at 0.619. Turning to A57G G68C, the yeast fitness amounted to 0.857. In the case of A57G G68A it was 0.944. A57C C62G: the yeast fitness was 0.818. Consider C55G G63C G67C, for which the yeast fitness was found to be 0.532. As for U53C U59A, the yeast fitness turned out to be 0.731. Consider U54C C55G, for which the yeast fitness amounted to 0.654. Consider U53A A70G, for which the yeast fitness was determined as 0.594.

Consider U53A C61A, for which the yeast fitness worked out at 0.509. On to U53A C61G, for which the yeast fitness is not above 0.5. The figure for C55A A70C is 0.807; for U54C C62U G68C it is not above 0.5; for U53A G67C it is 0.664. As for U53A A57G, the yeast fitness was 0.556. The figure for C55A G68A is 0.674; for U53C C60U A69C it is 0.57. Regarding G56U A57G G68U, the yeast fitness was not above 0.5.

On to U54A C61U, for which the yeast fitness came out at 0.715. For the variant A57G G67C, the yeast fitness stood at 0.932. G52C A57C G63C: the yeast fitness was found to be 0.519. Consider G56A A65U G67A, for which the yeast fitness is not above 0.5. In the case of U54C C60U it was 0.546. The figure for G56A A65C A69C is not above 0.5; for G56A G58C it is 0.95.

With G56A G58A, the yeast fitness turned out to be 0.907.

Turning to A57C A69U, the yeast fitness turned out to be 0.605.

As for A57G C60G, the yeast fitness stood at 0.641.

Turning to A57G C60U, the yeast fitness turned out to be 0.838. In the case of A57G C60A, the yeast fitness turned out to be 0.636. For the variant C55G C61G, the yeast fitness was not above 0.5. With G56C U59G, the yeast fitness came out at 0.693.

Consider G56C U59C, for which the yeast fitness is 0.607.

Turning to U54G A65G G68U A70C, the yeast fitness is not above 0.5.

In the case of G52A G68C, the yeast fitness was found to be 0.744. Take G52A G68U: the yeast fitness is 0.653. A57U A65C: the yeast fitness came out at 0.865. Consider C55G C60U G68C, for which the yeast fitness was not above 0.5. For G56C A57G A69C, the yeast fitness was not above 0.5. In the case of G52A G56C A65U it was not above 0.5; in that of G52C G63A, 0.642. Regarding U54A C55U, the yeast fitness was 0.615.

With C55U A69U, the yeast fitness was 0.684. C55U A69G: the yeast fitness was found to be 0.802. With G52A U54C, the yeast fitness came out at 0.589. With U54A C66A, the yeast fitness amounted to 0.528.

Consider U54A C66U, for which the yeast fitness turned out to be 0.729. On to C55G A57U A65C, for which the yeast fitness is not above 0.5. With U53C C61G G67A A69C, the yeast fitness was 0.552. The figure for G52C A57U is 0.514.

Consider U53A G56C C60A A70G, for which the yeast fitness was 0.58. In the case of A57G A70U, the yeast fitness was found to be 0.937. On to U54G A65U, for which the yeast fitness was not above 0.5. On to C55A C66A, for which the yeast fitness worked out at 0.541.

As for U54G C61G, the yeast fitness is not above 0.5. For U54G C61A, the yeast fitness is not above 0.5. In the case of C55G A57C it was 0.713; in that of C55G A57G, 0.638. As to G52A C60A, the yeast fitness was determined as 0.696.

Regarding G52A C60G, the yeast fitness was not above 0.5. As to A57G G67A A70U, the yeast fitness is not above 0.5. As for G52A U59A A69C, the yeast fitness stood at 0.571. For the variant A57C A70C, the yeast fitness was determined as 0.676. Regarding A57C A70U, the yeast fitness turned out to be 0.679.

U53C G58A: the yeast fitness amounted to 1.02. Regarding U53G G63C A69C, the yeast fitness is not above 0.5. For G52C A65C A70G, the yeast fitness worked out at 0.515. With G56C C62A, the yeast fitness is 0.563. Regarding U54A U59C, the yeast fitness is 0.613. For U54C C61G, the yeast fitness was found to be 0.713. In the case of U54C C61U it was 0.868. As to U54C C61A, the yeast fitness was found to be 0.776.

On to C55G U59A G63A, for which the yeast fitness was found to be 0.673. Take G52A U53A C66U: the yeast fitness is not above 0.5. As to A57C G58A A70C, the yeast fitness was not above 0.5. As for G56A G67A, the yeast fitness was 0.901. With G56A G67C, the yeast fitness was determined as 0.812. With C55G C60A C62A G68A A69U, the yeast fitness was not above 0.5. Regarding U54A C55A C66G A70C, the yeast fitness is not above 0.5. As to G52A G56U A70U, the yeast fitness is not above 0.5.

For the variant G52C A69U A70U, the yeast fitness is not above 0.5.

As to G56A A65G C66U, the yeast fitness stood at 0.763. In the case of U54C A69U it was 0.986; in that of U54C A69C, 0.965; in that of C55A A57C G68C, 0.5. In the case of G52C, the yeast fitness is 0.635.

Take G52U: the yeast fitness turned out to be 0.785. Consider C55G A70G, for which the yeast fitness worked out at 0.673. For C55U U59A A70U, the yeast fitness was 0.524. As to U54C G56C, the yeast fitness came out at 0.593. Turning to C55U G63A C66G, the yeast fitness is not above 0.5. As to C55A G67C, the yeast fitness is 0.686. In the case of U54C G67U it was 0.798; in that of G52A G58A A65G, 0.684. For the variant U54A A65C, the yeast fitness was 0.724.

Turning to U54A A65U C66U, the yeast fitness is not above 0.5. Consider C55U G58C, for which the yeast fitness turned out to be 0.842. In the case of U54C G56A C62A it was not above 0.5; in that of G52C U64A, 0.573.

Take G52A A69U: the yeast fitness amounted to 0.853. For the variant C55A A57U C66U, the yeast fitness stood at 0.574. Take C55U G58A G67A: the yeast fitness is 0.546.

Take C55U C61A A65U: the yeast fitness came out at 0.581. Turning to C55U C61A A65G, the yeast fitness is not above 0.5.

Consider G56C C61A, for which the yeast fitness is not above 0.5. For the variant G56A G63C, the yeast fitness is 0.818.
